{
  "source": "ChEMBL document CHEMBL1145995",
  "about": "“Tricyclic benzimidazoles as potent poly(ADP-ribose) polymerase-1 inhibitors” (J Med Chem, 2003)",
  "key": {"[1]": {"molecular_target": "T1, Poly [ADP-ribose] polymerase 1 (Homo sapiens, UniProt P09874)", "T1 sequence (P09874 whole entry)": "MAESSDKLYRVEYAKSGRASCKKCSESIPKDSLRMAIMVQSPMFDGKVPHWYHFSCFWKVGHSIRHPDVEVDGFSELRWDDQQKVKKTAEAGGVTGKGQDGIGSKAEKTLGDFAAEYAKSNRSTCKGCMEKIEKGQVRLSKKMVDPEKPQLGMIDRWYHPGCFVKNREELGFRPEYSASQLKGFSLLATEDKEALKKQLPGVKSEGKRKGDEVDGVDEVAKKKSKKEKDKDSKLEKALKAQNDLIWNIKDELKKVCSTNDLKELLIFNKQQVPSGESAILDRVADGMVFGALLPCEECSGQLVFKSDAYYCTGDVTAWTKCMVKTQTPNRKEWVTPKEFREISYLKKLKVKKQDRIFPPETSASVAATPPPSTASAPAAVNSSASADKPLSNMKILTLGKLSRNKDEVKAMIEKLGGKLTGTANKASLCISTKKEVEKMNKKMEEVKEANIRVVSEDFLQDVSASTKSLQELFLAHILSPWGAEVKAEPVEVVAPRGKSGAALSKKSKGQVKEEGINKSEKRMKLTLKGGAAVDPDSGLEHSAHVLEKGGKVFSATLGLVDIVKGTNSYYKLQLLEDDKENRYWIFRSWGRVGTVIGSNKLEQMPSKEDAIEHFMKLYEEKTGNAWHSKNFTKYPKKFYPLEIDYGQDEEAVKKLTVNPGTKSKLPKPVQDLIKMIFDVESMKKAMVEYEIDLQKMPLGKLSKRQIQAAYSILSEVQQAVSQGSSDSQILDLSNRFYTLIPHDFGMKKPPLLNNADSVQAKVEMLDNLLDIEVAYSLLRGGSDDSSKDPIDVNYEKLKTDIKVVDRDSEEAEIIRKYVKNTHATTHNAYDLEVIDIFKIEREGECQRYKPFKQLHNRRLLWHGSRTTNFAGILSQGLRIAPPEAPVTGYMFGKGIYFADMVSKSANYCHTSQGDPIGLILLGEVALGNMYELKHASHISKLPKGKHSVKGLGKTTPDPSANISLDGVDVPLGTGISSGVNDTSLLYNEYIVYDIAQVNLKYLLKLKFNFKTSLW", "assay": "Inhibitory activity against human full length Poly (ADP-ribose) polymerase 1 at 100 uM", "outline": "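Human full-length PARP-1 enzyme assay. Tested at a single concentration of 100 μM, reported as percent inhibition instead of a Ki value.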"}, "A549 [2]": {"tested_on": "A549", "assay": "Enhancement factor of 200 uM temozolomide by 0.4 uM PARP inhibitor in A549 cells"}, "A549 [3]": {"tested_on": "A549", "assay": "Concentration that gives 50% growth inhibition (topotecan alone/ (topotecan + 0.4 uM of compound)) in A549 cells", "format": "functional, Homo sapiens", "outline": "(§1)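 A549 cells exposed to temozolomide (TM) or topotecan (TP), each with or without 0.4 μM PARP inhibitor. […] PF50 = GI50 of cytotoxic agent alone ÷ GI50 with inhibitor. Values are the average of two independent experiments.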"}, "A549 [4]": {"tested_on": "A549", "assay": "Effect on NAD+ depletion (% remaining versus vehicle control) in presence of MNNG (25 uM) at 0.006 uM compound concentration in A549 cells", "format": "functional, Homo sapiens", "outline": "(§2)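 A549 cells treated with vehicle, with 25 μM MNNG (subtoxic DNA alkylation), or with 25 μM MNNG plus inhibitor at 0.006–11 μM. Cellular NAD+ measured by an enzyme recycling method and expressed as % remaining relative to vehicle-treated cells without DNA damage.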"}, "LoVo [5]": {"tested_on": "LoVo", "assay": "Potentiation of topotecan in LoVo cells by 0.40 uM compound (TP)", "format": "functional, Homo sapiens"}, "LoVo [6]": {"tested_on": "LoVo", "assay": "Potentiation of temozolomide in LoVo cells by 0.40 uM compound (TM)", "format": "functional, Homo sapiens"}, "A549 [7]": {"tested_on": "A549", "assay": "Percent ADP-ribose polymer formation in presence of MNNG (25 uM) at 11 uM compound concentration in A549 cells", "format": "functional, Homo sapiens", "outline": "(§3)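 A549 cells treated with vehicle, with 25 μM MNNG, or with 25 μM MNNG plus inhibitor at 0.006–11 μM. ADP-ribose polymer quantified by HPLC and expressed as % of the polymer formed with 25 μM MNNG alone.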"}, "A549 [8]": {"tested_on": "A549", "assay": "Effect on NAD+ depletion (% remaining versus vehicle control) in presence of MNNG (25 uM) at 0.15 uM compound concentration in A549 cells", "format": "functional, Homo sapiens", "outline": "as §2"}, "A549 [9]": {"tested_on": "A549", "assay": "Concentration that gives 50% growth inhibition (temozolomide alone/ (temozolomide + 0.4 uM of compound)) in A549 cells", "format": "functional, Homo sapiens", "outline": "as §1"}, "A549 [10]": {"tested_on": "A549", "assay": "Concentration that gives 50% growth inhibition in A549 cells, activity expressed as PF50 (TP) at 0.4 uM", "format": "functional, Homo sapiens", "outline": "(§4)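 A549 cells given topotecan alone or together with the PARP inhibitor at the listed concentration. PF50 (TP) = GI50 of topotecan alone ÷ GI50 of topotecan with inhibitor.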"}, "A549 [11]": {"tested_on": "A549", "assay": "Concentration that gives 50% growth inhibition in A549 cells, activity expressed as PF50 (TP) at 0.15 uM", "format": "functional, Homo sapiens", "outline": "as §4"}, "A549 [12]": {"tested_on": "A549", "assay": "Percent ADP-ribose polymer formation in presence of MNNG (25 uM) at 0..006 uM compound concentration in A549 cells", "format": "functional, Homo sapiens", "outline": "as §3"}, "A549 [13]": {"tested_on": "A549", "assay": "Percent ADP-ribose polymer formation in presence of MNNG (25 uM) at 0..4 uM compound concentration in A549 cells", "format": "functional, Homo sapiens", "outline": "as §3"}, "LoVo [14]": {"tested_on": "LoVo", "assay": "Concentration that gives 50% growth inhibition in LoVo cells, activity expressed as GI50", "format": "functional", "conditions": "Homo sapiens"}, "A549 [15]": {"tested_on": "A549", "assay": "Percent ADP-ribose polymer formation in presence of MNNG (25 uM) at 0..03 uM compound concentration in A549 cells", "format": "functional, Homo sapiens", "outline": "as §3"}, "A549 [16]": {"tested_on": "A549", "assay": "Percent ADP-ribose polymer formation in presence of MNNG (25 uM) at 0..15 uM compound concentration in A549 cells", "format": "functional, Homo sapiens", "outline": "as §3"}, "A549 [17]": {"tested_on": "A549", "assay": "Concentration that gives 50% growth inhibition in A549 cells, activity expressed as PF50 (TP) at 0.006 uM", "format": "functional, Homo sapiens", "outline": "as §4"}, "A549 [18]": {"tested_on": "A549", "assay": "Effect on NAD+ depletion (% remaining versus vehicle control) in presence of MNNG (25 uM) at 0.4 uM compound concentration in A549 cells", "format": "functional, Homo sapiens", "outline": "as §2"}, "A549 [19]": {"tested_on": "A549", "assay": "Effect on NAD+ depletion (% remaining versus vehicle control) in presence of MNNG (25 uM) at 0.03 uM compound concentration in A549 cells", "format": "functional, Homo sapiens", "outline": "as §2"}, "A549 [20]": {"tested_on": "A549", "assay": "Effect on NAD+ depletion (% remaining versus vehicle control) in presence of MNNG (25 uM) at 11 uM compound concentration in A549 cells", "format": "functional, Homo sapiens", "outline": "as §2"}, "A549 [21]": {"tested_on": "A549", "assay": "Concentration that gives 50% growth inhibition in A549 cells, activity expressed as PF50 (TP) at 0.03 uM", "format": "functional, Homo sapiens", "outline": "as §4"}, "[22]": {"molecular_target": "T1, Poly [ADP-ribose] polymerase 1", "assay": "Inhibitory activity against human full length Poly (ADP-ribose) polymerase 1"}, "A549 [23]": {"tested_on": "A549", "assay": "Concentration that gives 50% growth inhibition in A549 cells, activity expressed as PF50 (TM)", "format": "functional, Homo sapiens", "outline": "as §1"}, "LoVo [24]": {"tested_on": "LoVo", "assay": "Potentiation of topotecan in LoVo cells, by 0.40 uM compound (TP)", "format": "functional, Homo sapiens"}},
  "note": "pKi: −log10 of the molar value.",
  "data": [
    {"smiles": "CN1CCn2c(-c3cccc4ccccc34)nc3cccc(c32)C1=O", "values": [
      {"measurement": "inhibition", "setting": "[1]", "value": 40, "unit": "%"},
      {"measurement": "EF200", "setting": "A549 [2]", "value": 1.1}
    ]},
    {"smiles": "O=C1NCCn2c(-c3ccccc3)nc3cccc1c32", "values": [
      {"measurement": "PF50", "setting": "A549 [3]", "value": 1.5}
    ]},
    {"smiles": "O=C1NCCn2c(-c3ccc(CO)cc3)nc3cccc1c32", "values": [
      {"measurement": "EF200", "setting": "A549 [2]", "value": 1.5}
    ]},
    {"smiles": "CN(C)Cc1ccc(-c2nc3cccc4c3n2CCNC4=O)cc1", "values": [
      {"measurement": "Remaining", "setting": "A549 [4]", "value": 65, "unit": "%"},
      {"measurement": "PF50", "setting": "LoVo [5]", "value": 1.7},
      {"measurement": "PF50", "setting": "LoVo [6]", "value": 5.4},
      {"measurement": "PF50", "setting": "A549 [3]", "value": 2},
      {"measurement": "Formation", "setting": "A549 [7]", "value": 5.5, "unit": "%"},
      {"measurement": "Remaining", "setting": "A549 [8]", "value": 85, "unit": "%"},
      {"measurement": "PF50", "setting": "A549 [9]", "value": 2.2},
      {"measurement": "PF50", "setting": "A549 [10]", "value": 2.3},
      {"measurement": "PF50", "setting": "A549 [11]", "value": 2.1},
      {"measurement": "Formation", "setting": "A549 [12]", "value": 85, "unit": "%"},
      {"measurement": "Formation", "setting": "A549 [13]", "value": 13, "unit": "%"},
      {"measurement": "GI50", "setting": "LoVo [14]", "value": 11.2, "unit": "µM"},
      {"measurement": "Formation", "setting": "A549 [15]", "value": 38, "unit": "%"},
      {"measurement": "Formation", "setting": "A549 [16]", "value": 20, "unit": "%"},
      {"measurement": "PF50", "setting": "A549 [17]", "value": 1.6},
      {"measurement": "Remaining", "setting": "A549 [18]", "value": 88, "unit": "%"},
      {"measurement": "Remaining", "setting": "A549 [19]", "value": 75, "unit": "%"},
      {"measurement": "Remaining", "setting": "A549 [20]", "value": 99, "unit": "%"},
      {"measurement": "PF50", "setting": "A549 [21]", "value": 1.9}
    ]},
    {"smiles": "O=C1NCCn2c(-c3ccccc3Cl)nc3cccc1c32", "values": [
      {"measurement": "PF50", "setting": "A549 [3]", "value": 1.3}
    ]},
    {"smiles": "Cc1nc2cccc3c2n1CCNC3=O", "values": [
      {"measurement": "PF50", "setting": "A549 [3]", "value": 1.2},
      {"measurement": "pKi", "setting": "[22]", "value": 7.35},
      {"measurement": "PF50", "setting": "A549 [23]", "value": 1.1}
    ]},
    {"smiles": "CN(C)Cc1cccc(-c2nc3cccc4c3n2CCNC4=O)c1", "values": [
      {"measurement": "PF50", "setting": "LoVo [6]", "value": 2},
      {"measurement": "PF50", "setting": "A549 [3]", "value": 1.8},
      {"measurement": "PF50", "setting": "A549 [9]", "value": 1.4},
      {"measurement": "GI50", "setting": "LoVo [14]", "value": "> 50", "unit": "µM"},
      {"measurement": "PF50", "setting": "LoVo [24]", "value": 1.5}
    ]},
    {"smiles": "O=C1NCCn2c(-c3cccc4ccccc34)nc3cccc1c32", "values": [
      {"measurement": "PF50", "setting": "A549 [3]", "value": 1.4}
    ]},
    {"smiles": "O=C1NCCn2c(-c3cccc(CO)c3)nc3cccc1c32", "values": [
      {"measurement": "EF200", "setting": "A549 [2]", "value": 1.2}
    ]},
    {"smiles": "O=C1NCCn2c(-c3cccc(C(F)(F)F)c3)nc3cccc1c32", "values": [
      {"measurement": "PF50", "setting": "A549 [3]", "value": 1.7}
    ]},
    {"smiles": "O=C1NCCn2c(-c3ccc(Cl)cc3)nc3cccc1c32", "values": [
      {"measurement": "PF50", "setting": "LoVo [6]", "value": 2.1},
      {"measurement": "PF50", "setting": "A549 [3]", "value": 2},
      {"measurement": "PF50", "setting": "A549 [9]", "value": 1.5},
      {"measurement": "GI50", "setting": "LoVo [14]", "value": 7.9, "unit": "µM"},
      {"measurement": "PF50", "setting": "LoVo [24]", "value": 1.5}
    ]}
  ]
}
